Measurements as given in ChEMBL document CHEMBL1144383, “A new development of matrix metalloproteinase inhibitors: twin hydroxamic acids as potent inhibitors of MMPs” (Bioorg Med Chem Lett, 2005).

Assays:
[1] = target: T1, Interstitial collagenase (Homo sapiens, UniProt P03956); test: Inhibition of Matrix metalloprotease-1 in MMPi assay
T1 sequence (P03956 whole entry): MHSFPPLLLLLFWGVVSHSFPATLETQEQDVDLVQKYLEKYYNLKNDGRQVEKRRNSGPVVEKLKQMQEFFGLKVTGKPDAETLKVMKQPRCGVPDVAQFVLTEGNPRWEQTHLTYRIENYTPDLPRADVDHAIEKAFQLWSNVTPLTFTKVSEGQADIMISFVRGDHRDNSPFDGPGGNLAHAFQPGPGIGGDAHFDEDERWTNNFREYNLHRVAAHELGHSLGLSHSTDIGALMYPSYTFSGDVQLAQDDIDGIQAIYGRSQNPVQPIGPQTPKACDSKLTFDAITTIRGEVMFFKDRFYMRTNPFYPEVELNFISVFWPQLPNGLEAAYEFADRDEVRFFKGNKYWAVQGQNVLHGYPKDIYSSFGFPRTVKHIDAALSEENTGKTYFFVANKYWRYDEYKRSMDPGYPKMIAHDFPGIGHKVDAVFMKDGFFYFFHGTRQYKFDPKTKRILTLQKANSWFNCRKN

[2] = target: Matrix metalloproteinase-9 (Homo sapiens, UniProt P14780); test: Inhibition of Matrix metalloprotease-9 in MMPi assay
Chain of Matrix metalloproteinase-9 (P14780 whole entry): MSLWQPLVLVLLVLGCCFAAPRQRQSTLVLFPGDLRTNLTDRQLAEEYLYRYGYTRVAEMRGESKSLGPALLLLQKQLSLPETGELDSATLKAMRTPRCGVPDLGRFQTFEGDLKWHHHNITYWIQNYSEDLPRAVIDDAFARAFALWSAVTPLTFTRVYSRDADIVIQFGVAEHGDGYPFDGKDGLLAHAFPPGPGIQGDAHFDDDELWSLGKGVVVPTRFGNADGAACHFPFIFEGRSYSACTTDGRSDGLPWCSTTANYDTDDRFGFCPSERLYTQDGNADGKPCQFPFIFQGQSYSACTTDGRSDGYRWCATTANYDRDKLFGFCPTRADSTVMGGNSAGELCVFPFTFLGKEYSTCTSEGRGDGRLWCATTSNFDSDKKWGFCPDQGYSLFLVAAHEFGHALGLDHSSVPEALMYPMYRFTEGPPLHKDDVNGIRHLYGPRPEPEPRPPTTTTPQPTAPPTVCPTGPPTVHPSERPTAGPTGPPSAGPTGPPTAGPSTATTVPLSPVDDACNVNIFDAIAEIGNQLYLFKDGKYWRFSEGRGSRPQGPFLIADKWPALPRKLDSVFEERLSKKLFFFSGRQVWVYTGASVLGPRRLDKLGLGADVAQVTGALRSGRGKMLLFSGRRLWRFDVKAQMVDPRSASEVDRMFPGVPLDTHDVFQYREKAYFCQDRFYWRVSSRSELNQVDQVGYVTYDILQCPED

[3] = target: 72 kDa type IV collagenase (Homo sapiens, UniProt P08253); test: Inhibition of Matrix metalloprotease-2 in MMPi assay
Chain of 72 kDa type IV collagenase (P08253 whole entry): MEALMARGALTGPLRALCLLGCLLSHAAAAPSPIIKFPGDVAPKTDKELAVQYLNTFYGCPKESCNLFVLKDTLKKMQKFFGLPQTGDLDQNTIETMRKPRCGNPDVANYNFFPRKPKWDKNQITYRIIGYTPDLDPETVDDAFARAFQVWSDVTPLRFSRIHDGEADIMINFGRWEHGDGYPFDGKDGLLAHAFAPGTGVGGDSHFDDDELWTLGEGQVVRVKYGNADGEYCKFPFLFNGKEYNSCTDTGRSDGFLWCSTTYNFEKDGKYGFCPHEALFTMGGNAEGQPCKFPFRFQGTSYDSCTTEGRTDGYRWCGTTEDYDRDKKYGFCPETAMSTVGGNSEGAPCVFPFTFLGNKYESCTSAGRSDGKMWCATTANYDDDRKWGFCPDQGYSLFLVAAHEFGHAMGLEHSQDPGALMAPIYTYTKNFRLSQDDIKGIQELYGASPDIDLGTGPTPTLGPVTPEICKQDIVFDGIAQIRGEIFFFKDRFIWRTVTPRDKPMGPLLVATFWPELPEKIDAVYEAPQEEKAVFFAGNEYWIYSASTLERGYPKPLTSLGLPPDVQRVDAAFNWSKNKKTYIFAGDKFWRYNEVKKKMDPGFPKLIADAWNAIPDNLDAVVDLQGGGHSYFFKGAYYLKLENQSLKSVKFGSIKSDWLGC

[4] = target: Matrix metalloproteinase-14 (Homo sapiens, UniProt P50281); test: Inhibition of Matrix metalloprotease-14 in MMPi assay
[5] = system: HT-1080; test: Cytotoxicity as percentage of dead cells at 10 uM using Trypan Blue test on HT1080 cells; assay type: functional, Homo sapiens
In short: (§1)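 HT1080 cells stably transfected to overexpress MT1-MMP, seeded at 10⁵ cells/well and kept overnight at 37 °C. Washed free of serum, then given serum-free DMEM with insulin, transferrin and selenium. Compound added at 0, 1, 5 or 10 (micromolar) to duplicate wells for 24 h. Trypsinized cells mixed 1:1 with 0.4% trypan blue for 5 min. Blue-stained and total cells counted on haemocytometer upper and lower grids. % dead = mean of duplicates minus untreated wells.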

[6] = system: Matrix metalloproteinase-14; test: Inhibition of Matrix metalloprotease-14 in MMPi assay
[7] = system: HT-1080; test: Cytotoxicity as percentage of dead cells at 5 uM using Trypan Blue test on HT1080 cells; assay type: functional, Homo sapiens; in short: as §1
[8] = system: HT-1080; test: Cytotoxicity as percentage of dead cells at 1 uM using Trypan Blue test on HT1080 cells; assay type: functional, Homo sapiens; in short: as §1

SMILES | IC50 [1] [µM] | IC50 [2] [µM] | IC50 [3] [µM] | IC50 [4] [µM] | Dead cells [5] [%] | IC50 [6] [µM] | Dead cells [7] [%] | Dead cells [8] [%]
CC(C)ON([C@H](CCNC(=O)c1cccc(C(=O)NCC[C@H](C(=O)NO)N(OC(C)C)S(=O)(=O)c2ccc(-c3ccccc3)cc2)c1)C(=O)NO)S(=O)(=O)c1ccc(-c2ccccc2)cc1 | 10 | 0.983 | 0.197 | 1.49 |  |  |  | 
CC(C)ON([C@H](CCNC(=O)CCCNC(=O)c1cccc(C(=O)NCCCC(=O)NCC[C@H](C(=O)NO)N(OC(C)C)S(=O)(=O)c2ccc(-c3ccccc3)cc2)c1)C(=O)NO)S(=O)(=O)c1ccc(-c2ccccc2)cc1 | 0.397 | 0.0083 | 0.0098 |  | 10 | 0.034 | 5 | 0
CC(C)ON([C@H](CCNC(=O)c1cccc(C(=O)NCC[C@H](C(=O)O)N(OC(C)C)S(=O)(=O)c2ccc(-c3ccccc3)cc2)c1)C(=O)O)S(=O)(=O)c1ccc(-c2ccccc2)cc1 |  | > 30 | > 1 |  |  |  |  | 
CC(C)ON([C@H](CCNC(=O)OCc1ccccc1)C(=O)NO)S(=O)(=O)c1ccc(-c2ccccc2)cc1 | > 3 |  |  |  | 35 |  | 20 | 4
